Key:
Format in all cases: cell-based
[1] = test system: MCF-7; assay: Anticancer screening, MTT assay, 72 h; settings: Homo sapiens, MCF7, 72 h
Outline: (§1)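 Monolayer cultures were kept at 37 °C, 5% CO2 and plated on day 0 at 3 × 10^4 cells/mL (HCT 116, H460) or 5 × 10^4 cells/mL (MCF-7). Test agents were added in ten-fold dilutions (10−8 to 10−4 M) and incubated 72 h. Growth was read by MTT at 570 nm. GI50 is the concentration giving 50% inhibition. Two independent experiments were run, points at least in triplicate.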

[2] = test system: HL-60; assay: Anticancer screening, MTS cell proliferation assay, 72 h; settings: Homo sapiens
Outline: (§2)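 HL-60, K-562, Z-138 and DND-41 suspension cells were seeded at 2500–6000 cells/well directly into wells already containing test compound at seven concentrations (100 to 6.4 × 10−3 µM). After 72 h, MTS reagent was added and absorbance read at 490 nm. GI50 is the concentration giving 50% growth inhibition. Two independent experiments were run, each point at least in triplicate.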

[3] = test system: Z-138; assay: as above; settings: Homo sapiens
Outline: as §2

[4] = test system: Capan-1; assay: Anticancer screening, MTS cell proliferation assay, 72 h; settings: Homo sapiens
Outline: (§3)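 Human solid-tumour lines were grown as monolayers in supplier-recommended media at 37 °C, 5% CO2. LN-229 was seeded at 375 and Capan-1 at 250 cells/well and incubated overnight. Cells were then exposed for 72 h to seven concentrations (100 to 6.4 × 10−3 µM). MTS reagent was added and absorbance read at 490 nm. Two independent experiments were run, each point at least in triplicate.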

[5] = test system: LN-229; assay: as above; settings: Homo sapiens
Outline: as §3

[6] = test system: DND-41; assay: Anticancer screening, MTS cell proliferation assay, 72 h; settings: Homo sapiens
Outline: as §2

[7] = test system: H460; assay: Anticancer screening, MTT assay, 72 h; settings: Homo sapiens
Outline: as §1

[8] = test system: HCT 116; assay: Anticancer screening, MTT assay, 72 h; settings: Homo sapiens
Outline: as §1

[9] = test system: K-562; assay: Anticancer screening, MTS cell proliferation assay, 72 h; settings: Homo sapiens
Outline: as §2

Structure (SMILES) | GI50 [1] [µM] | GI50 ([2]; HL-60, 72 h) [µM] | GI50 ([3]; Z-138, 72 h) [µM] | GI50 ([4]; CAPAN-1, 72 h) [µM] | GI50 ([5]; LN-229, 72 h) [µM] | GI50 ([6]; DND41, 72 h) [µM] | GI50 ([7]; NCI-H460, 72 h) [µM] | GI50 ([8]; HCT-116, 72 h) [µM] | GI50 ([9]; K562, 72 h) [µM] | GI50 ([2]; HL-60) [µM] | GI50 ([3]; Z-138) [µM] | GI50 ([4]; CAPAN-1) [µM] | GI50 ([5]; LN-229) [µM] | GI50 ([6]; DND41) [µM] | GI50 ([7]; NCI-H460) [µM] | GI50 ([8]; HCT-116) [µM] | GI50 ([9]; K562) [µM]
CCN(CC)CCCC(C)Nc1ccnc2cc(Cl)ccc12 (stereo not shown) [CQ, chloroquine diphosphate, reference compound] | 6 ± 1.8 | 13 ± 0.2 | 13.6 ± 0.6 | 14.9 ± 1.5 | 22 ± 2.8 | 53.7 ± 6.9 | 13 ± 0.8 | 16 ± 3 | 45 ± 0.7 | – | – | – | – | – | – | – | –
C=C(CC(=O)OC)C(=O)Nc1ccc(F)cc1 [Compound 2, Methyl 3-[(4-fluorophenyl)carbamoyl]but-3-enoate] | 2 ± 0.1 | 9.3 ± 0.5 | 8.4 ± 0.5 | 2.8 ± 0.6 | 8 ± 0.6 | 15.7 | 15 ± 1 | 4 ± 1 | 15.9 ± 1 | – | – | – | – | – | – | – | –
C=C(CC(=O)OC)C(=O)Nc1cccc(C(F)(F)F)c1 [Compound 3, Methyl 3-{[3-(trifluoromethyl)phenyl]carbamoyl}but-3-enoate] | 2 ± 0.4 | 3.7 ± 0.1 | 5.4 ± 0.1 | 1.9 ± 0.3 | 4.4 ± 0.1 | 21.2 ± 4 | 9 ± 2 | 3 ± 1 | 13.9 ± 0.6 | – | – | – | – | – | – | – | –
C=C(CC(=O)OC)C(=O)Nc1ccc(C(F)(F)F)cc1 [Compound 4, Methyl 3-{[4-(trifluoromethyl)phenyl]carbamoyl}but-3-enoate] | 1 ± 0.3 | 8 ± 0.8 | 8.2 ± 0.4 | 5.3 ± 0.5 | 7.7 ± 0.2 | 16.1 ± 0.4 | 11 ± 3 | 3 ± 1 | 31.3 ± 3 | – | – | – | – | – | – | – | –
C=C(CC(=O)OC)C(=O)Nc1cc(OC)cc2cccnc12 [Compound 5, Methyl 3-[(6-methoxyquinolin-8-yl)carbamoyl]but-3-enoate] | 10 ± 2.5 | 10.1 ± 0.1 | 6.1 ± 0.3 | 6.3 ± 2.3 | 6.2 ± 0.4 | 25.5 ± 9.4 | 8 ± 2 | 12 ± 2 | 31 ± 3.9 | – | – | – | – | – | – | – | –
C=C(CC(=O)OC)C(=O)Nc1cccnc1 [Compound 6, Methyl 3-[(pyridin-3-yl)carbamoyl]but-3-enoate] | 3 ± 1 | 13.1 ± 1 | 10.9 | 8.9 ± 0.1 | 10.2 ± 1 | 26.3 ± 6.6 | 18 ± 1 | 12 ± 2 | 49.9 ± 2.2 | – | – | – | – | – | – | – | –
C=C(CC(=O)OC)C(=O)Nc1cncc(F)c1 [Compound 7, Methyl 3-[(5-fluoropyridin-3-yl)carbamoyl]but-3-enoate] | 3 ± 1.1 | 10.6 ± 0.7 | 9 ± 0.2 | 6.8 ± 1.7 | 8.1 ± 0.3 | 21 ± 2.2 | 16 ± 2 | 7 ± 2 | 43.4 | – | – | – | – | – | – | – | –
C=C(CC(=O)OC)C(=O)NCc1cccnc1 [Compound 8, Methyl 3-{[(pyridin-3-yl)methyl]carbamoyl}but-3-enoate] | 6 ± 1 | 11 ± 0.3 | 10.2 ± 0.3 | 9.1 ± 0.7 | 8.4 ± 0.1 | 16.3 ± 0.1 | 16 ± 2 | 3 ± 1 | 53.3 ± 2.7 | – | – | – | – | – | – | – | –
C=C(CC(=O)OC)C(=O)NCCc1cccnc1 [Compound 9, Methyl 3-{[2-(pyridin-3-yl)ethyl]carbamoyl}but-3-enoate] | 2 ± 1 | 9.6 ± 0.6 | 5.6 ± 1.6 | 5.9 ± 0.2 | 6.2 ± 0.8 | 18.5 ± 2.4 | 15 ± 1 | 4 ± 1 | 34.5 ± 8.7 | – | – | – | – | – | – | – | –
C=C(CC(=O)OC)C(=O)NCCc1c[nH]c2ccc(OC)cc12 [Compound 10, Methyl 3-{[2-(5-methoxy-1H-indol-3-yl)ethyl]carbamoyl}but-3-enoate] | 2 ± 1.2 | 4.9 ± 0.8 | 2.6 ± 0.3 | 2.4 ± 0.9 | 6.5 ± 1.2 | 18.9 ± 4.2 | 11 ± 1 | 3 ± 1 | 16.5 ± 1 | – | – | – | – | – | – | – | –
C=C(CC(=O)OC)C(=O)NCCCC(C)Nc1cc(OC)cc2cccnc12 (stereo not shown) [Compound 11, Methyl 3-({4-[(6-methoxyquinolin-8-yl)amino]pentyl}carbamoyl)but-3-enoate] | 4 ± 1 | 11.1 ± 0.6 | 11 ± 0.2 | 5.4 ± 3.3 | 4.3 ± 2.2 | 18.1 ± 1.1 | 4 ± 0.5 | 2.5 ± 0.07 | 28.1 ± 7.1 | – | – | – | – | – | – | – | –
COc1ccc2[nH]c(CCNC(=O)C=C(C)C(=O)NCCc3c[nH]c4ccc(OC)cc34)cc2c1 [Compound 14, N′-[2-(5-methoxy-1H-indol-2-yl)ethyl]-N-[2-(5-methoxy-1H-indol-3-yl)ethyl]-2-methylbut-2-enediamide] | 11 ± 0.3 | – | – | – | – | – | 23 ± 1 | 13 ± 0.2 | – | – | – | – | – | – | – | – | –
CC(=O)O[C@@]12CO[C@@H]1C[C@H](O)[C@@]1(C)C(=O)[C@H](O)C3=C(C)[C@@H](OC(=O)[C@H](O)[C@@H](NC(=O)OC(C)(C)C)c4ccccc4)C[C@@](O)([C@@H](OC(=O)c4ccccc4)[C@H]21)C3(C)C [DTX, docetaxel, reference compound] | – | – | – | – | – | – | – | – | – | 0.0104 ± 0.0024 | 0.0014 ± 0.0009 | 0.0045 ± 0.002 | 0.0035 ± 0.0012 | 0.002 ± 0.0012 | 0.0058 ± 0.0038 | 0.0045 ± 0.0044 | 0.0096 ± 0.0033
CN[C@@H]1C[C@H]2O[C@@](C)([C@@H]1OC)n1c3ccccc3c3c4c(c5c6ccccc6n2c5c31)C(=O)NC4 [STS, staurosporine, reference compound] | – | – | – | – | – | – | – | – | – | 0.0312 ± 0.0123 | 0.0261 ± 0.0139 | 0.0323 ± 0.0032 | 0.0634 ± 0.0223 | 0.0161 ± 0.0105 | 0.048 ± 0.0023 | 0.023 ± 0.0114 | 0.0337 ± 0.0036

Reference: article PMC7548052 (Molecular Diversity, 2020)
